Experiments:
Substance-P receptor [1] = target: T1, Substance-P receptor (Homo sapiens, UniProt P25103); test: Displacement of [125I]substance P from human NK1 receptor expressed in CHO cells; type: cell-based
Procedure, shortened: (§1)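 Radioligand binding: [125I]substance P displaced from human NK1 receptor expressed in CHO cells; IC50 determined. Also run with 50% serum added (human, dog, rhesus, rat or gerbil) to measure the serum shift.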

Substance-P receptor [2] = target: T1, Substance-P receptor; test: Displacement of [125I]substance P from human NK1 receptor expressed in CHO cells in presence of 50% human serum; type: cell-based; procedure, shortened: as §1
Substance-P receptor [3] = target: T1, Substance-P receptor; test: Antagonist activity at human recombinant NK1 receptor expressed in CHO cells assessed as remaining substance P level at 100 nM after 30 mins by [H3]-inositol phosphate release assay; type: functional, cell-based
Procedure, shortened: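 CHO cells with recombinant human NK1 receptor, 2.5 × 10⁴ per well, plated overnight, then prelabelled overnight at 37 °C with [3H]-myo-inositol (10–25 Ci/mmol) in inositol-free medium with 0.02% BSA. LiCl 10 mM in HEPES-buffered inositol-free DMEM, 15 min. Antagonist at 100 nM or DMSO for 30 min, then substance P for 30 min. Stopped with formic acid. [3H]-inositol phosphate captured on yttrium silicate SPA beads, 2 h. Reported as % substance P response remaining.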

[4] = target: T2, Nuclear receptor subfamily 1 group I member 2 (Homo sapiens, UniProt O75469); test: Inhibition of human PXR induction
T2 sequence (O75469 whole entry): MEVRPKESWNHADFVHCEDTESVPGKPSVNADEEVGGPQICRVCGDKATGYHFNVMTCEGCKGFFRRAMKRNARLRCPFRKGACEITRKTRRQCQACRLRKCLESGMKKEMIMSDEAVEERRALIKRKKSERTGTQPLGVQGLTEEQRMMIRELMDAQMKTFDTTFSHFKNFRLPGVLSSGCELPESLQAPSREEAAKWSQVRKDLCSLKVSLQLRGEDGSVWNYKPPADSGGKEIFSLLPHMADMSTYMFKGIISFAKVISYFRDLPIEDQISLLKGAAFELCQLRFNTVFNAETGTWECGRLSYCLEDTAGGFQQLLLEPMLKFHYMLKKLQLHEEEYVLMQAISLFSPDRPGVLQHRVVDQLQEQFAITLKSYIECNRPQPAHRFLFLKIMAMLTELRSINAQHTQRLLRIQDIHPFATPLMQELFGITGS

[5] = target: T3, PXR (nuclear receptor subfamily 1 group I member 2) (Homo sapiens, UniProt O75469); test: Inhibition of human PXR induction at 10 uM
T3 sequence (O75469 whole entry): T2 sequence (O75469 whole entry)
Procedure, shortened: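 Human PXR induction measured at 10 µM compound, expressed as % of maximal induction.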

[6] = Binding affinity to potassium channel IKr
[7] = Binding affinity to calcium channel
Procedure, shortened: (§2)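 Ion channel binding assay; IC50 values calculated for sodium channel and for calcium channel (Dlz site).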

[8] = Binding affinity to sodium channel; procedure, shortened: as §2
Meriones unguiculatus [9] = test: Inhibition of GR-73632-induced foot tapping in Mongolian gerbil at 3 mg/kg after 24 hrs; type: functional
Procedure, shortened: (§3)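 Gerbils given antagonist at the dose and pretreatment time shown (1 mg/kg at 1 h, 3 mg/kg at 24 h); foot tapping then induced with the NK1 agonist GR73632. Read-out is % inhibition of tapping; ED50 or ID50 from dose–response.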

Meriones unguiculatus [10] = test: Inhibition of GR-73632-induced foot tapping in Mongolian gerbil at 1 mg/kg after 1 hr; type: functional; procedure, shortened: as §3
Meriones unguiculatus [11] = species: Meriones unguiculatus; test: Inhibition of GR-73632-induced foot tapping in Mongolian gerbil after 24 hrs; type: functional; details: read-out: ED50; procedure, shortened: as §3

T1 sequence (P25103 whole entry): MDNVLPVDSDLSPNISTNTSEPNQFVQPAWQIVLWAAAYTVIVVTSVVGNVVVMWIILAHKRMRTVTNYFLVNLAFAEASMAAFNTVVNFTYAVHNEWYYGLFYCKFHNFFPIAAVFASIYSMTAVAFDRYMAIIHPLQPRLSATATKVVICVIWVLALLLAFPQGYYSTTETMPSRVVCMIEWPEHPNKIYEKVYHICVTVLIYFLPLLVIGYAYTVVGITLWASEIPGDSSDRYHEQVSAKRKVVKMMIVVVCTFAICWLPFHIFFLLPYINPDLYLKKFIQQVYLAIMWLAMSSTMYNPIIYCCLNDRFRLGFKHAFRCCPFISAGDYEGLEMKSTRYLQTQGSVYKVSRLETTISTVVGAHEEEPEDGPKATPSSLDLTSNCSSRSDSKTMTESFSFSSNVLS

IC50 (Substance-P receptor [1]) [nM] | IC50 (Substance-P receptor [2]) [nM] | Activity (Substance-P receptor [3]) [%] | IC50 [4] [nM] | Emax at 10 µM [5] [%] | IC50 [7] [nM] | IC50 [8] [nM] | Structure (SMILES) | IC50 [6] [nM] | inhibition in vivo at 3 mg/kg (Meriones unguiculatus [9]) [%] | inhibition in vivo at 1 mg/kg (Meriones unguiculatus [10]) [%] | ED50 (Meriones unguiculatus [11]) [mg/kg]
0.09 | 1 | 6 | > 25000 | 0 | 1230 | 710 | C[C@@H](O[C@H]1CN2C(=O)[C@H]3C[C@@H](N)C[C@H]3[C@H]2[C@@H]1c1ccc(F)cc1)c1cc(C(F)(F)F)cc(C(F)(F)F)c1 | 990 | 91 |  | 
0.66 | 13 | 61 |  |  |  |  | CC(O[C@H]1CN2C(=O)[C@@H]3CC(N)C[C@@H]3[C@H]2[C@@H]1c1ccc(F)cc1)c1cc(C(F)(F)F)cc(C(F)(F)F)c1 (single isomer, unassigned) |  |  |  | 
0.06 | 0.77 | 3 | 4500 | 65 |  |  | C[C@@H](O[C@H]1CN2C(=O)[C@H]3C[C@@H](O)C[C@H]3[C@H]2[C@@H]1c1ccc(F)cc1)c1cc(C(F)(F)F)cc(C(F)(F)F)c1 |  | 100 | 100 | 
0.21 | 2.3 | 31 |  |  |  |  | CC[C@@]1(O)C[C@H]2[C@H]3[C@H](c4ccc(F)cc4)[C@@H](O[C@H](C)c4cc(C(F)(F)F)cc(C(F)(F)F)c4)CN3C(=O)[C@H]2C1 |  |  |  | 
0.08 | 1.7 | 35 |  |  |  |  | C[C@@H](O[C@H]1CN2C(=O)[C@H]3C[C@H](O)C[C@H]3[C@H]2[C@@H]1c1ccc(F)cc1)c1cc(C(F)(F)F)cc(C(F)(F)F)c1 |  |  |  | 
0.11 | 1 | 10 | > 25000 | 0 | 590 | 520 | C[C@@H](O[C@H]1CN2C(=O)[C@H]3C[C@H](N)C[C@H]3[C@H]2[C@@H]1c1ccc(F)cc1)c1cc(C(F)(F)F)cc(C(F)(F)F)c1 | 1730 | 100 |  | 1.33
1.5 | 47 | 93 |  |  |  |  | C[C@@H](O[C@H]1CN2C(=O)[C@@H]3C[C@H](N)C[C@@H]3[C@H]2[C@@H]1c1ccc(F)cc1)c1cc(C(F)(F)F)cc(C(F)(F)F)c1 |  |  |  | 
0.066 | 1.2 | 24 |  |  |  |  | C[C@@H](O[C@H]1CN2C(=O)[C@H]3C[C@](C)(O)C[C@H]3[C@H]2[C@@H]1c1ccc(F)cc1)c1cc(C(F)(F)F)cc(C(F)(F)F)c1 |  |  |  | 
0.16 | 1.7 | 4 | 3300 | 51 | 8420 |  | CC[C@]1(O)C[C@H]2[C@H]3[C@H](c4ccc(F)cc4)[C@@H](O[C@H](C)c4cc(C(F)(F)F)cc(C(F)(F)F)c4)CN3C(=O)[C@H]2C1 | 1770 | 100 |  | 0.06

Continued, compound first:

Structure (SMILES) | IC50 (Substance-P receptor [1]) [nM] | IC50 (Substance-P receptor [2]) [nM] | Activity (Substance-P receptor [3]) [%] | IC50 [4] [nM] | Emax at 10 µM [5] [%] | IC50 [7] [nM] | IC50 [8] [nM] | IC50 [6] [nM] | inhibition in vivo at 3 mg/kg (Meriones unguiculatus [9]) [%] | inhibition in vivo at 1 mg/kg (Meriones unguiculatus [10]) [%] | ED50 (Meriones unguiculatus [11]) [mg/kg]
C[C@@H](O[C@H]1CN2C(=O)[C@@H]3C[C@@H](NCc4ccccc4)C[C@@H]3[C@H]2[C@@H]1c1ccc(F)cc1)c1cc(C(F)(F)F)cc(C(F)(F)F)c1 | 0.14 | 2.3 | 58 |  |  |  |  |  | 6 | 81 | 
C[C@@H](O[C@H]1CN2C(=O)C3CNCC3[C@H]2[C@@H]1c1ccc(F)cc1)c1cc(C(F)(F)F)cc(C(F)(F)F)c1 (stereo in doubt; 6b) |  |  | 60 |  |  |  |  |  |  |  | 
C[C@@H](O[C@H]1CN2C(=O)C3CN(C4=CC(=O)CC4)CC3[C@H]2[C@@H]1c1ccc(F)cc1)c1cc(C(F)(F)F)cc(C(F)(F)F)c1 (single isomer, unassigned) [FIRST ELUDED ISOMER] | 0.17 | 1.9 |  |  |  | 8810 |  | 1430 | 32 |  | 
C[C@@H](O[C@H]1CN2C(=O)C3CNCC3[C@H]2[C@@H]1c1ccc(F)cc1)c1cc(C(F)(F)F)cc(C(F)(F)F)c1 (single isomer, unassigned) [FIRST ELUDED ISOMER] | 1.5 | 15 |  |  |  |  |  |  |  |  | 
C[C@@H](O[C@H]1CN2C(=O)[C@H]3C[C@H](NCc4ccccc4)C[C@H]3[C@H]2[C@@H]1c1ccc(F)cc1)c1cc(C(F)(F)F)cc(C(F)(F)F)c1 | 0.14 | 1.3 | 4 | > 25000 | 0 | 210 | 210 | 300 | 94 |  | 
C[C@@H](O[C@H]1CN2C(=O)C3CNCC3[C@H]2[C@@H]1c1ccc(F)cc1)c1cc(C(F)(F)F)cc(C(F)(F)F)c1 (stereo in doubt; 6b) [FIRST ELUDED ISOMER] | 0.31 | 3.2 |  |  |  | 310 |  | 2710 | 12 |  | 
C[C@@H](O[C@H]1CN2C(=O)C3CNCC3[C@H]2[C@@H]1c1ccc(F)cc1)c1cc(C(F)(F)F)cc(C(F)(F)F)c1 (single isomer, unassigned) |  |  | 46 |  |  |  |  |  |  |  | 
C[C@@H](O[C@H]1CN2C(=O)C3CN(C4=CC(=O)CC4)CC3[C@H]2[C@@H]1c1ccc(F)cc1)c1cc(C(F)(F)F)cc(C(F)(F)F)c1 (single isomer, unassigned) |  |  | 11 |  |  |  |  |  |  |  | 
C[C@@H](O[C@H]1CN2C(=O)CC[C@H]2[C@@H]1c1ccc(F)cc1)c1cc(C(F)(F)F)cc(C(F)(F)F)c1 |  |  | 88 | 4800 | 50 | 1580 | 1750 | 5700 | 100 |  | 0.2
C[C@@H](O[C@H]1CN2C(=O)C3CN(C4=CC(=O)CC4)CC3[C@H]2[C@@H]1c1ccc(F)cc1)c1cc(C(F)(F)F)cc(C(F)(F)F)c1 (stereo in doubt; 18b) [FIRST ELUDED ISOMER] | 0.09 | 1 |  |  |  | 4810 |  | 730 |  | 92 | 
C[C@@H](O[C@H]1CN2C(=O)[C@H]3C[C@@H](NCc4ccccc4)C[C@H]3[C@H]2[C@@H]1c1ccc(F)cc1)c1cc(C(F)(F)F)cc(C(F)(F)F)c1 | 0.17 | 1.8 | 2 | > 25000 | 0 | 140 |  | 280 | 100 |  | 0.47
C[C@@H](O[C@H]1CN2C(=O)C(N)C[C@H]2[C@@H]1c1ccc(F)cc1)c1cc(C(F)(F)F)cc(C(F)(F)F)c1 (stereo partly specified) |  |  | 59 | > 25000 | 7 | 210 | 240 | 6500 | 100 |  | 0.61
C[C@@H](O[C@H]1CN2C(=O)C3CN(C4=CC(=O)CC4)CC3[C@H]2[C@@H]1c1ccc(F)cc1)c1cc(C(F)(F)F)cc(C(F)(F)F)c1 (stereo in doubt; 18b) |  |  | 7 |  |  |  |  |  |  |  | 
C[C@@H](O[C@H]1CN2C(=O)CC(N)[C@H]2[C@@H]1c1ccc(F)cc1)c1cc(C(F)(F)F)cc(C(F)(F)F)c1 (stereo partly specified) |  |  | 75 | > 25000 | 1 | 1880 | 7720 | 9500 | 100 |  | 0.92
C[C@@H](O[C@H]1CN2C(=O)[C@@H]3C[C@H](NCc4ccccc4)C[C@@H]3[C@H]2[C@@H]1c1ccc(F)cc1)c1cc(C(F)(F)F)cc(C(F)(F)F)c1 | 1.2 | 13 | 94 |  |  |  |  |  |  |  | 
